How the values were obtained:
PSN-1 cells = assay: MTT cytotoxicity, 72 h, PSN-1 pancreatic cancer cells; type: cell-based, human; conditions: read-out: IC50 (μM) ± S.D., PSN-1, MTT test
How it was run: (§1)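 Cells were kept in log phase at 37 °C, 5% CO₂, in RPMI-1640 with 10% fetal calf serum, penicillin/streptomycin and 2 mM L-glutamine. […] MTT read-out after 72 h exposure, absorbance 570 nm versus untreated wells. IC50 from 4-parameter logistic model; means of at least three independent experiments.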

LoVo cells [1] = assay: MTT cytotoxicity, 72 h, LoVo colon cancer cells; type: cell-based, human; conditions: read-out: IC50 (μM) ± S.D., LoVo, MTT test, 2D monolayer
How it was run: as §1

U-1285 cells = assay: MTT cytotoxicity, 72 h, U-1285 small cell lung cancer cells; type: cell-based, human; conditions: read-out: IC50 (μM) ± S.D., U-1285, MTT test
How it was run: as §1

B-CPAP cells = assay: MTT cytotoxicity, 72 h, B-CPAP thyroid cancer cells; type: cell-based, human; conditions: read-out: IC50 (μM) ± S.D., B-CPAP, MTT test
How it was run: as §1

LoVo spheroids = assay: 3D spheroid culture, acid phosphatase; type: cell-based, human; conditions: read-out: IC50 (μM) ± S.D., LoVo spheroids; 3D spheroids, 72 h, APH assay
How it was run: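 LoVo spheroids formed from 2.5 × 10³ cells per well in round-bottom non-treated wells, in phenol red free F-12 HAMs medium with 10% fetal calf serum plus 20% methyl cellulose stock solution. Test compound added from DMSO stock (final DMSO 0.5%) at increasing concentrations for 72 h. Viability by modified acid phosphatase assay at 405 nm. IC50 from 4-parameter logistic fit; means of at least three independent experiments.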

MCF-7 cells = assay: MTT cytotoxicity, 72 h, MCF-7 breast cancer cells; type: cell-based, human; conditions: read-out: IC50 (μM) ± S.D., MCF-7, MTT test
How it was run: as §1

LoVo cells [2] = assay: Hoechst 33258 staining, morphological analysis of cell death mode; type: cell-based, human; conditions: 48 h with IC50
How it was run: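 LoVo cells were seeded at 5 × 10⁴ per well on tissue-culture slides, grown 24 h and washed twice with PBS. They were then treated with test compound, stained 5 min with 10 μg mL⁻¹ Hoechst 33258 in PBS, and examined for nuclear morphology by confocal microscopy at 40× and 10×.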

[3] = tested on: human cancer cell line panel; assay: MTT cytotoxicity across the in-house human cancer cell line panel; type: cell-based; conditions: MTT test, 72 h
How it was run: as §1

LoVo OXP cells = assay: MTT cytotoxicity, 72 h, oxaliplatin-resistant LoVo OXP colon cancer cells; type: cell-based, human
How it was run: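 Oxaliplatin-resistant LoVo OXP subline obtained by growing LoVo cells in increasing oxaliplatin concentrations, with 17 months of resistant-clone selection. Paired with parental LoVo cells in RPMI-1640 with 10% fetal calf serum and 2 mM L-glutamine. 72 h MTT exposure with test compound in DMSO (final 0.5%), absorbance 570 nm. IC50 fitted by 4-parameter logistic model from at least three independent experiments.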

HEK-293 cells = assay: MTT cytotoxicity, 72 h, non-tumor HEK-293 embryonic kidney cells; type: cell-based, human
[4] = target: protein disulfide isomerase (PDI) (Homo sapiens, UniProt P07237); assay: Cell-free PDI inhibition; type: biochemical
protein disulfide isomerase (PDI), sequence (P07237 18-508): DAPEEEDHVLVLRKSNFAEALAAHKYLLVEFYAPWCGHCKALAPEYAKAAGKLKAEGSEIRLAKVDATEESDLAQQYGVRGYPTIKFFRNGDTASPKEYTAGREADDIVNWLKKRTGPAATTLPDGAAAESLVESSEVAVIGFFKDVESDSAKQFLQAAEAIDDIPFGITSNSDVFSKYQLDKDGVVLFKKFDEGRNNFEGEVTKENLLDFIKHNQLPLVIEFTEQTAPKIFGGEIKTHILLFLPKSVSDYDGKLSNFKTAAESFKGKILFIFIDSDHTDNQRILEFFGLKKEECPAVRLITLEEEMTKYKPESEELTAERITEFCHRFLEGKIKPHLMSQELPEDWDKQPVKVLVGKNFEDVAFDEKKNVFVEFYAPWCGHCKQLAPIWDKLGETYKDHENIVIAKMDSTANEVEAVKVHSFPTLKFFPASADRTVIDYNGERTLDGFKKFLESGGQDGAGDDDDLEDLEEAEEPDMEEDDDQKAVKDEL

Row | SMILES | IC50 (PSN-1 cells) [µM] | IC50 (LoVo cells [1]) [µM] | IC50 (U-1285 cells) [µM] | IC50 (B-CPAP cells) [µM] | IC50 (LoVo spheroids) [µM] | IC50 (MCF-7 cells) [µM] | morphological changes (cell death mode) (LoVo cells [2]) | cytotoxic effect against all tested cancer cell lines [3] | R.F. = IC50 (resistant subline)/IC50 (wild-type cells) (LoVo OXP cells) | S.I. = average IC50 normal cells/average IC50 for the malignant cells (HEK-293 cells; HEK-293 vs malignant cells) | IC50 (HEK-293 cells; read-out: IC50 (μM) ± S.D., HEK-293, MTT test, 72 h, non-tumor cells) [µM] | reduction of PDI catalytic activity ([4]; highest tested dose (50 μM)) | IC50 ([4]; read-out: IC50 for PDI inhibition, cell-free, Proteostat kit) [µM] | fold more effective than complex 2 (average IC50) [3] [fold] | IC50 ([3]; read-out: average IC50 across the human cancer cell lines) [µM]
1 | N.N.[Cl][Pt][Cl] [Cisplatin, cisplatin, reference compound] | 12.1 ± 2.8 | 7.6 ± 1.5 | 2.1 ± 0.8 | 18.5 ± 4.1 | 60.6 ± 6.3 | 13.9 ± 1.3 | classical morphological features of apoptosis induction | – | – | – | – | – | – | – | –
2 | Cc1cc(C)n(C(C(=O)OC(C)C)n2nc(C)cc2C)n1 [L^2OiPr, [HC(3,5-Me2pz)2COO^iPr]] | > 50 | > 50 | > 50 | > 50 | – | > 50 | – | completely ineffective | – | – | – | – | – | – | –
3 | CC(C)OC(=O)C(n1cccn1)n1cccn1 [L^OiPr, [HC(pz)2COO^iPr]] | > 50 | > 50 | > 50 | > 50 | – | > 50 | – | completely ineffective | – | – | – | – | – | – | –
4 | O=C1[O][Pt]2([NH][C@@H]3CCCC[C@H]3[NH]2)[O]C1=O [Oxaliplatin, oxaliplatin, reference compound] | – | 1.1 ± 0.6 | – | – | – | – | – | – | 13 | – | – | – | – | – | –
5 | C1N2CN3CN1CP(C2)C3.Cc1cc(C)n(C(C(=O)OC(C)C)n2nc(C)cc2C)n1.F[P-](F)(F)(F)(F)F.[Cu+] [compound 4, [Cu(L^2OiPr)(PTA)]PF6] | 18.2 ± 0.8 | 7.8 ± 1.5 | 11.9 ± 1.9 | 14.3 ± 0.9 | 144 ± 7.8 | 14 ± 1.7 | no classical hallmarks of apoptosis | – | 1.9 | > 4.0 | > 50 | about 80% | 13.7 | 2 | 12.3

From publication PMC11605304 (RSC Medicinal Chemistry, 2024)
